# Activity calls are given as the source filed them. The rule behind the calls is not given here.
# Columns and labels:
# Candida albicans [1] = assay: Antimicrobial activity against Candida albicans ATCC 90028 by NCCLS method; assay type: functional, organism-based
# Summary of the method: (§1)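 Samples serially diluted in 20% DMSO/saline, tested in duplicate. Inocula set by OD630: C. albicans RPMI pH 4.5, 1·10^4 CFU/mL; C. neoformans Sabouraud dextrose, 1·10^5; MRSA cation-adjusted Mueller-Hinton pH 7.3, 5·10^5; M. intracellulare 7H9/OADC + 5% Alamar Blue pH 7.3, 2·10^6; A. fumigatus RPMI pH 7.3 + 5% Alamar Blue, 3·10^4.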
# Cryptococcus neoformans [2] = assay: Antimicrobial activity against Cryptococcus neoformans ATCC 90113 by NCCLS method; assay type: functional, organism-based; summary of the method: as §1
# Staphylococcus aureus [3] = assay: Antimicrobial activity against methicillin-resistant Staphylococcus aureus ATCC 43300 by NCCLS method; assay type: functional, organism-based; summary of the method: as §1
# [4] = tested on: Mycobacterium intracellulare; assay: Antimicrobial activity against Mycobacterium intracellular ATCC 23068 by alamar blue assay; assay type: functional, organism-based
# Summary of the method: as §1, with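 “3·10^4. Read at 630 nm or 544ex/590em before and after incubation.” for “3·10^4.”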
# Aspergillus fumigatus [5] = assay: Antimicrobial activity against Aspergillus fumigatus ATCC 90906 by alamar blue assay; assay type: functional, organism-based; settings: for IC50: read-out: IC50; summary of the method: as §1
# Leishmania donovani = assay: Antileishmanial activity against Leishmania donovani promastigotes after 48 hrs by alamar blue assay; assay type: functional, organism-based
# SK-MEL = assay: Cytotoxicity against human SK-MEL cells after 48 hrs by neutral red assay; assay type: functional, cell-based
# Summary of the method: (§2)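 Cells seeded at 25,000/well, incubated 24 h, then exposed to samples for 48 h. Viable cells measured by Neutral Red uptake. IC50 from logarithmic plots of growth inhibition vs concentration. Doxorubicin positive control, DMSO vehicle control.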
# KB = assay: Cytotoxicity against human KB cells after 48 hrs by neutral red assay; assay type: functional, cell-based; summary of the method: as §2
# BT-549 = assay: Cytotoxicity against human BT549 cells after 48 hrs by neutral red assay; assay type: functional, cell-based; settings: BT-549, 48 h; summary of the method: as §2
# SK-OV-3 = assay: Cytotoxicity against human SKOV3 cells after 48 hrs by neutral red assay; assay type: functional, cell-based; settings: SK-OV-3, 48 h; summary of the method: as §2
# Vero [6] = assay: Cytotoxicity against african green monkey Vero cells after 48 hrs by neutral red assay; assay type: cell-based, Chlorocebus sabaeus; summary of the method: as §2
# Plasmodium falciparum [7] = assay: Antimalarial activity after 72 hrs against […] Plasmodium falciparum D6 by pLDH activity; assay type: functional, organism-based; settings: D6, 72 h
# Summary of the method: (§3)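 P. falciparum-infected red cells (2% parasitemia, 2% hematocrit) in RPMI-1640 with 10% human serum and 60 μg/mL amikacin, exposed to serial sample concentrations. Gassed with 90% N2/5% O2/5% CO2, incubated 37 °C for 72 h. Parasite LDH activity read colorimetrically with Malstat reagent.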
# Vero [8] = assay: Cytotoxicity against african green monkey Vero cells; assay type: cell-based; settings: Chlorocebus sabaeus; summary of the method: as §2
# [9] = Selectivity index, IC50 for african green monkey (Cercopithecus aethiops) Vero cells to IC50 for chloroquine-sensitive Plasmodium falciparum D6; assay type: functional
# Summary of the method: (§4)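 Selectivity index = IC50 against VERO cells divided by IC50 against P. falciparum (D6 or W2, respectively), each from the corresponding in-house assay.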
# Plasmodium falciparum [10] = assay: Antimalarial activity after 72 hrs against chloroquine-resistant Plasmodium falciparum W2 by pLDH activity; assay type: functional, organism-based; settings: W2, 72 h; summary of the method: as §3
# [11] = Selectivity index, IC50 for african green monkey (Cercopithecus aethiops) Vero cells to IC50 for […]; assay type: functional; summary of the method: as §4
# Candida albicans [12] = assay: Antimicrobial activity against Candida albicans ATCC 90028 by NCCLS method in presence of 5% human serum; assay type: functional, organism-based
# Cryptococcus neoformans [13] = assay: Antimicrobial activity against Cryptococcus neoformans ATCC 90113 by NCCLS method in presence of 5% human serum; assay type: functional, organism-based
# Staphylococcus aureus [14] = assay: Antimicrobial activity against methicillin-resistant Staphylococcus aureus ATCC 43300 by NCCLS method in presence of 5% human serum; assay type: functional, organism-based
# [15] = tested on: Mycobacterium intracellulare; assay: Antimicrobial activity against Mycobacterium intracellular ATCC 23068 by alamar blue assay in presence of 5% human serum; assay type: functional, organism-based
# Aspergillus fumigatus [16] = assay: Antimicrobial activity against Aspergillus fumigatus ATCC 90906 by alamar blue assay in presence of 5% human serum; assay type: functional, organism-based
# Plasmodium berghei [17] = assay: Antimalarial activity as elimination of parasitaemia at day 28 against Plasmodium berghei NK65 infected Swiss Webster mice (Mus musculus) at 1 mg/kg/day intraperitoneal dose for 3 days; assay type: functional, organism-based
# Summary of the method: (§5)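 Peters 4-day suppressive test: male Swiss Webster mice (18–20 g) inoculated ip with 2·10^7 P. berghei NK-65 parasitized red cells. Compound in DMSO:PEG:water (1:3:6) given ip ~2 h post-infection, then once daily for 3 days (days 0–2). 5 mice/group; vehicle-treated control. Giemsa-stained tail blood smears read to day 28. % suppression = 100 − (treated/untreated parasitemia × 100). Cure = no parasitemia until day 28. Mice observed after each dose for signs of toxicity.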
# Plasmodium berghei [18] = assay: Antimalarial activity as elimination of parasitaemia at day 28 against Plasmodium berghei NK65 infected Swiss Webster mice (Mus musculus) at 2 mg/kg/day intraperitoneal dose for 3 days; assay type: functional, organism-based; summary of the method: as §5
# Plasmodium berghei [19] = assay: Antimalarial activity as reduced parasitaemia against Plasmodium berghei NK65 infected Swiss Webster mice (Mus musculus); assay type: functional
# Plasmodium berghei [20] = assay: Antimalarial activity as reduced parasitaemia at day 3 against Plasmodium berghei NK65 infected Swiss Webster mice (Mus musculus) at 1 mg/kg/day intraperitoneal dose for 3 days; assay type: functional; parameters: scale not given: the % may be the effect or the level left; summary of the method: as §5
# Plasmodium berghei [21] = assay: Antimalarial activity as reduced parasitaemia at day 3 against Plasmodium berghei NK65 infected Swiss Webster mice (Mus musculus) at 2 mg/kg/day intraperitoneal dose for 3 days; assay type: functional; parameters: scale not given: the % may be the effect or the level left; summary of the method: as §5
# Mus musculus = assay: Toxicity in Swiss Webster mouse at 1 mg/kg, ip administered once daily for 3 days; assay type: organism-based; parameters: dose 1 mg/kg, route intraperitoneal; settings: in vivo, 72 h; summary of the method: as §5
# LLC-PK1 = assay: Cytotoxicity against pig LLC-PK1 cells after 48 hrs by neutral red assay; assay type: cell-based, Sus scrofa; summary of the method: as §2
# [22] = Toxicity in RBC assessed as hemolysis; assay type: cell-based; settings: Erythrocyte
# Plasmodium berghei [23] = assay: Antimalarial activity as reduced parasitaemia at day 10 against Plasmodium berghei NK65 infected Swiss Webster mice (Mus musculus) at 1 mg/kg/day intraperitoneal dose for 3 days; assay type: functional; parameters: scale not given: the % may be the effect or the level left; summary of the method: as §5
# Plasmodium berghei [24] = assay: Antimalarial activity as reduced parasitaemia at day 17 against Plasmodium berghei NK65 infected Swiss Webster mice (Mus musculus) at 1 mg/kg/day intraperitoneal dose for 3 days; assay type: functional, organism-based; summary of the method: as §5
# Plasmodium berghei [25] = assay: Antimalarial activity as reduced parasitaemia at day 17 against Plasmodium berghei NK65 infected Swiss Webster mice (Mus musculus) at 2 mg/kg/day intraperitoneal dose for 3 days; assay type: functional, organism-based; summary of the method: as §5
# Cryptococcus neoformans [26] = assay: Antimicrobial activity against Cryptococcus neoformans ATCC 90113 infected in mouse assessed as […] elimination from brain tissue at 0.0625 mg/kg/day, ip for 5 days; assay type: functional; settings: route intraperitoneal
# [27] = Aspergillus fumigatus, ATCC 90906
# [28] = Chlorocebus sabaeus, Vero, 48 h, read-out: IC50
# [29] = Candida albicans, ATCC 90028, read-out: IC50
compound,measurement,setting,value
C[C@H]1N[C@@H](CCCCCCCCCCC2=C[C@@H](CCCCCCCCCC[C@@H]3CC[C@H](O)[C@@H](C)N3)[C@@H]3CCCN3C2)CC[C@H]1O [ISOPROSOPILOSINE],IC50,Candida albicans [1],Not Active
same,IC50,Cryptococcus neoformans [2],0.4 µg/mL
same,MFC,Cryptococcus neoformans [2],0.63 µg/mL
same,MIC,Cryptococcus neoformans [2],0.63 µg/mL
same,IC50,Staphylococcus aureus [3],1 µg/mL
same,MIC,Staphylococcus aureus [3],2.5 µg/mL
same,IC50,[4],1.5 µg/mL
same,MFC,Aspergillus fumigatus [5]; [27],2.5 µg/mL
same,MIC,Aspergillus fumigatus [5]; [27],0.16 µg/mL
same,IC50,Aspergillus fumigatus [5]; [27],0.1 µg/mL
same,IC50,Leishmania donovani,0.26 µg/mL
same,IC50,SK-MEL,< 1.1 µg/mL
same,IC50,KB,2.2 µg/mL
same,IC50,BT-549,2.5 µg/mL
same,IC50,SK-OV-3,< 1.1 µg/mL
same,IC50,Vero [6]; [28],1.8 µg/mL
same,IC50,Plasmodium falciparum [7],0.083 µg/mL
same,IC50,Vero [8],1.8 µg/mL
same,Ratio IC50,[9],22
same,IC50,Plasmodium falciparum [10],0.15 µg/mL
same,Ratio IC50,[11],12
C[C@H]1N[C@@H](CCCCCCCCCCC2=C[C@@H](CCCCCCCCCC[C@H]3CC[C@@H](O)[C@@H](C)N3)[C@@H]3CCCN3C2)CC[C@H]1O [JULIPROSOPINE],IC50,Candida albicans [1],Not Active
same,MFC,Candida albicans [1],inactive
same,MIC,Candida albicans [1],inactive
same,IC50,Cryptococcus neoformans [2],1.5 µg/mL
same,IC50,Staphylococcus aureus [3],3.5 µg/mL
same,MBC,Staphylococcus aureus [3],inactive
same,IC50,[4],6 µg/mL
same,MFC,Aspergillus fumigatus [5]; [27],1.25 µg/mL
same,MIC,Aspergillus fumigatus [5]; [27],1.25 µg/mL
same,IC50,Aspergillus fumigatus [5]; [27],0.9 µg/mL
same,Activity,Candida albicans [12],Active
same,Activity,Cryptococcus neoformans [13],Active
same,Activity,Staphylococcus aureus [14],Active
same,Activity,[15],Active
same,Activity,Aspergillus fumigatus [16],Active
same,IC50,Leishmania donovani,0.75 µg/mL
same,IC50,SK-MEL,2.4 µg/mL
same,IC50,KB,6.2 µg/mL
same,IC50,SK-OV-3,4.7 µg/mL
same,IC50,Vero [6]; [28],5 µg/mL
same,IC50,Plasmodium falciparum [7],0.22 µg/mL
same,IC50,Vero [8],5 µg/mL
same,Ratio IC50,[9],23
same,IC50,Plasmodium falciparum [10],0.38 µg/mL
same,Ratio IC50,[11],13
C[C@@H]1N[C@H](CCCCCCCCCCc2cc(CCCCCCCCCC[C@@H]3CC[C@H](O)[C@@H](C)N3)c3[n+](c2)CCC3)CC[C@H]1O.[Cl-] [PROSOPILOSIDINE],MFC,Candida albicans [1],inactive
same,MIC,Candida albicans [1],inactive
same,IC50,Candida albicans [1]; [29],15 µg/mL
same,IC50,Cryptococcus neoformans [2],0.4 µg/mL
same,MIC,Cryptococcus neoformans [2],0.63 µg/mL
same,IC50,Staphylococcus aureus [3],0.35 µg/mL
same,MBC,Staphylococcus aureus [3],5 µg/mL
same,MIC,Staphylococcus aureus [3],1.25 µg/mL
same,IC50,[4],0.9 µg/mL
same,MBC,[4],20 µg/mL
same,MFC,Aspergillus fumigatus [5],inactive
same,MIC,Aspergillus fumigatus [5]; [27],5 µg/mL
same,IC50,Aspergillus fumigatus [5]; [27],3 µg/mL
same,Activity,Candida albicans [12],Active
same,Activity,Cryptococcus neoformans [13],Active
same,Activity,Staphylococcus aureus [14],Active
same,Activity,[15],Active
same,Activity,Aspergillus fumigatus [16],Active
same,Activity,Plasmodium berghei [17],inactive
same,Activity,Plasmodium berghei [18],inactive
same,ED50,Plasmodium berghei [19],2 mg/kg
same,Activity,Plasmodium berghei [20],48%
same,Activity,Plasmodium berghei [21],48%
same,Activity,Mus musculus,Non-toxic
same,IC50,Leishmania donovani,0.7 µg/mL
same,IC90,Leishmania donovani,1.9 µg/mL
same,IC50,SK-MEL,4.5 µg/mL
same,IC50,KB,7.5 µg/mL
same,IC50,BT-549,8.75 µg/mL
same,IC50,Vero [6]; vero,Not Active
same,IC50,LLC-PK1; llc-pk1,Not Active
same,IC50,[22],16 µg/mL
same,IC50,Plasmodium falciparum [7],0.039 µg/mL
same,IC50,Vero [8],> 23.8 µg/mL
same,IC50,Plasmodium falciparum [10],0.095 µg/mL
same,Activity,Plasmodium berghei [23],40.5%
same,Activity,Plasmodium berghei [24],inactive
same,Activity,Plasmodium berghei [25],inactive
same,Activity,Cryptococcus neoformans [26],76%
C[C@@H]1N[C@H](CCCCCCCCCCC2=C[C@@H](CCCCCCCCCC[C@@H]3CC[C@@H](O)[C@H](C)N3)[C@@H]3CCCN3C2)CC[C@H]1O [PROSOPILOSINE],IC50,Candida albicans [1]; [29],15 µg/mL
same,IC50,Cryptococcus neoformans [2],0.8 µg/mL
same,MFC,Cryptococcus neoformans [2],1.25 µg/mL
same,IC50,Staphylococcus aureus [3],1.5 µg/mL
same,IC50,[4],2 µg/mL
same,MBC,[4],20 µg/mL
same,MFC,Aspergillus fumigatus [5]; [27],0.63 µg/mL
same,MIC,Aspergillus fumigatus [5]; [27],0.63 µg/mL
same,IC50,Aspergillus fumigatus [5]; [27],0.45 µg/mL
same,IC50,Leishmania donovani,0.65 µg/mL
same,IC50,SK-MEL,< 1.1 µg/mL
same,IC50,KB,6 µg/mL
same,IC50,Vero [6]; [28],5.7 µg/mL
same,IC50,"LLC-PK1; Sus scrofa, LLC-PK1, 48 h, read-out: IC50",1.9 µg/mL
same,IC50,Plasmodium falciparum [7],0.12 µg/mL
same,IC50,Vero [8],5.6 µg/mL
same,Ratio IC50,[9],47
same,IC50,Plasmodium falciparum [10],0.23 µg/mL
same,Ratio IC50,[11],24

# From ChEMBL document CHEMBL1151806, “Indolizidine, antiinfective and antiparasitic compounds from Prosopis glandulosa var. glandulosa” (J Nat Prod, 2009)
